Legend:
[1] = melting temperature; fluorescence melt of hairpins on a sequencing array, two-state fit, raised by 9.35 °C to match UV melts; conditions: sodium 0.088 M
Method in brief: (§1)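 Folding enthalpy and melting temperature come from bootstrapped two-state fits to Cy3 fluorescence of library hairpins carrying annealed Cy3 and quencher oligos on a sequenced MiSeq flow cell. Imaging was done in 50 mM Na-HEPES pH 8.0, 25 mM NaCl, stepping by 2.5 °C up to 60 °C, and signals were normalised to pre-quench Cy3 and to control constructs. Results of four replicates were combined by inverse variance, and fitted temperatures were raised by 9.35 °C to match UV melts.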

[2] = folding enthalpy; higher = less favourable; fluorescence melt of hairpins on a sequencing array, two-state fit; conditions: sodium 0.088 M
Method in brief: as §1

Sequence	Tm [1] [°C]	folding enthalpy [2] [kcal/mol]
GGGTGAGGAAACTCACTC (.(((((....))))).)	53.9	-17.8
GATCTGTACTCAGATC ((((((....))))))	50.2	-36.1
GATCTCAGCGGAGATC ((((((....))))))	53.7	-38.3
CGCGCGGAAACGCCTGCG ((((((....)))..)))	46.8	-17.2
GACCACGAAAGTGTCGTC ((((((....)))..)))	44.8	-18.7
GCGTAAGGAAACTTGCGC (((.(((....))).)))	54.6	-39.4
GCCGTGCGAAAGCCCTGC ((.(.((....)).).))	30.3	-9.62
GGGAGAGGAAACTCTCCC (((((((....)))))))	64.8	-42.9
GTCCGCGAAAGCGGGGAC ((((((....)))..)))	47.3	-8.28
GCTCCGGGAAACCGAAGC (((.(((....))).)))	47.5	-27.9
GATCATATACATGATC ((((((....))))))	48.1	-32.9
ACTGTGAAAACAGT (((((....)))))	46.1	-21.8
GTGAGTGGAAACACTCGC (.(((((....))))).)	54.9	-33.1
GGTCACGAAAGTGCCACC ((((((....)))..)))	44.4	-12.9
GGGGCTGGAAACAGCTCC ((.((((....)))).))	57.7	-28.5
GATCGAGCTGTCGATC ((((((....))))))	51.3	-38.6
GATCACTTAGTGATC ((((((...))))))	58.6	-37
GTGTTGGGAAACCAGCAC (((.(((....))).)))	51.4	-43.9
GCAAAGCGAAAGCTCTGC (((.(((....))).)))	47	-31.1
GAGGGTCCGAAAGGACTC (((..(((....))))))	41.3	-9.51
GATCCAACAATGGATC ((((((....))))))	47.1	-32.7
GATCATTGAGATGATC ((((((....))))))	49.8	-39.4
GTATTGCGAAAGCATTAC (((.(((....))).)))	44.9	-23.7

Sequence	Tm [1] [°C]	folding enthalpy [2] [kcal/mol]
GTGCGGTCGAAAGACCAC (((..(((....))))))	57.5	-13.3
GATCTTGCCGAAGATC ((((((....))))))	46.1	-28.1
GGTCCACGAAAGTGAACC (((.(((....))).)))	51.3	-34.8
GGCTGAGGAAACTTGGCC (((..((....))..)))	43.8	-30.8
GTAGTCGAAAGACGATAC ((((((....)))..)))	35.6	-13
GTAACGGGAAACCATTAC ((((.((....)).))))	28.4	-11.8
GTCTGCGAAAGCATTGAC ((((((....)))..)))	40.2	-14
GAGATTGGAAACAATCTC (((((((....)))))))	56.4	-42.2
GTATGCGCGAAAGCGTAC (((..(((....))))))	31.3	-9.22
GCCTTGCGAAAGCTTGGC (((..((....))..)))	60	-20.9
GATGTTCCGAAAGGAATC (((..(((....))))))	32.4	-13.2
GCCAAGCGAAAGCTTAGC ((.((((....)))).))	48.9	-17.6
GATCACACTGGTGATC ((((((....))))))	56.4	-36.1
GCAAGCGGAAACACTTGC (((((.(....).)))))	48.3	-46.6
ATCGGGAAACCGAT (((((....)))))	50.2	-24.1
GGGTAGCCGAAAGGCCCC (((..(((....))))))	54	-16.1
GGGGAACGAAAGTTTCCC (((.(((....))).)))	61.1	-36.8
GACTGAGAAATCAGTC ((((((....))))))	53.1	-33
GACACAGCGAAAGCTGTC (((..(((....))))))	32.3	-8.05
GCTTAGCGAAAGCTCGGC ((..(((....)))..))	36.7	-17.7
GATCCTTCATAGGATC ((((((....))))))	52.4	-39.5
GAGCGAGGAAACTTGCTC ((((.((....)).))))	52.2	-25.1
GAACGGCGAAAGCCATTC (((.(((....))).)))	44.2	-16.8
